Source: paper PMC8628544 (Developmental cell, 2021)
Like-named read-outs stand apart in the source and are kept apart here. Blank lines part the entries; values can stand above or below the compound they belong to.

Columns and labels:
mouse LECs = format: cell-based
Procedure, shortened: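 LECs were isolated from collagenase D/dispase-digested mouse lymph nodes and grown overnight in semi-synthetic medium (DMEM, Hepes, 1% BSA, ITS-A, 1% FBS) with 1 µM sphingolipid-precursor-BSA. Deletion was induced with 0.5–1 µM 4-OH-TMX. Test compound-BSA (50–100 nM) or vehicle was added, with media renewed daily. At 24 h, cells were fixed and immunostained for NR2F2, Prox1 and […], then imaged by confocal microscopy.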

[1] = tested on: E10.5 embryo cultures of Sptlc2^f/f Cdh5^CreERT2 mice; test: Rescue experiments using ex-vivo embryo culture; set-up: species or system mouse; details: 25 nM 1-deoxySO-BSA; 24 hours; 4-OH-TMX
Procedure, shortened: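 Embryos were cultured in DMEM-F12 with 15% KSR, N2, Glutamax and Pen-Strep. Medium held 1 µM 4-OH-TMX, 5 µM sphingolipid-precursor-BSA and 25 nM test compound-BSA; controls received vehicle-BSA instead. Culture ran in O2-flushed sealed 50 mL tubes on a roller at 37°C, 5% CO2, for 24 h.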

[2] = tested on: human ESC-derived cardiomyocytes; test: Cardiomyocyte differentiation of hESCs; format: cell-based; details: for gene expression in DKO cultures / fraction of TNNT2+ cells in DKO cultures: NR2F1/2 DKO
[3] = target: NR2F1(LBD)-GAL4(DBD) fusion protein (Mus musculus, UniProt Q60632); test: NR2F1; format: cell-based; details: Figure S1C
HEK-293FT cells = test: Cell viability of HEK-293FT cells; format: cell-based, human; details: 1 µM
NR2F2 [4] = test: NR2F2 reporter activity in HEK-293FT cells; format: cell-based; details: 1 µM
Procedure, shortened: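 HEK-293FT cells plated at 5 x 10^4 per well the day before, then PEI-transfected in antibiotic-free DMEM with 1% FBS. Each well received reporter plasmid, NHR plasmid and a Renilla normalisation plasmid. 24 h after transfection, test compound-BSA complexes diluted in 1% FBS medium were added. Dual luciferase read-out.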

RARA LBD = target: T1, RARA LBD (Homo sapiens, UniProt P10276); test: Metabolite pull-down with FLAG-tagged control LBD and LC-MS; format: binding; details: C18+ mode; 500 nM all-trans-retinoic acid in medium; p-value 0.01
T1 sequence (P10276 183-417 limits assumed): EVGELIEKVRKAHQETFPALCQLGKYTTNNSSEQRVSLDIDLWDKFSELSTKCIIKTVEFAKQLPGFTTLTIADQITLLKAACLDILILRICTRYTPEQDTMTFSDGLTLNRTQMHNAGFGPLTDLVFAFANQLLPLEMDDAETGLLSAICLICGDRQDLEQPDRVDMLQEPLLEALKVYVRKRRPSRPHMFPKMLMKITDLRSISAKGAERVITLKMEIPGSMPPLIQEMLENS

NR2F1 LBD = target: T2, NR2F1 LBD (Mus musculus, UniProt Q60632); test: Metabolite pull-down / displacement with FLAG-tagged LBD and LC-MS; format: binding; details: 500 nM retinoic acid in medium
T2 sequence (Q60632 183-422): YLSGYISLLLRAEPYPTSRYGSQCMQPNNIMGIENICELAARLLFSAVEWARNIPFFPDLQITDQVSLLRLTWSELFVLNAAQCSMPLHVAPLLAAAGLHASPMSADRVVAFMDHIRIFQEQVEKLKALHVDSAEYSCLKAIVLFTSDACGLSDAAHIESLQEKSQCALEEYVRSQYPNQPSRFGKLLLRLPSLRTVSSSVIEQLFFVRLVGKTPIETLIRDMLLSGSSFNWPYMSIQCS

NR2F2 [5] = details: at high concentrations; ref Kruse et al., 2008; cited from earlier work
NR2F1/2 = details: read-out: Kd for NR2F1/2; ref Kruse et al., 2008; cited from earlier work
[6] = target: fluorescein-labeled SRC2-2 peptide; test: fluorescence polarisation
[7] = target: fluorescein-labeled SRC2-2 peptide; test: fluorescence polarisation; remark: listed apart in the source
[8] = target: fluorescein-labeled SRC2-2 peptide; test: fluorescence polarisation; remark: listed apart in the source
[9] = 1 µM from day 1, WT, day 6, bulk RNA-seq

Chain of NR2F1(LBD)-GAL4(DBD) fusion protein (P04386 1-147 partner limits assumed, one chain of several): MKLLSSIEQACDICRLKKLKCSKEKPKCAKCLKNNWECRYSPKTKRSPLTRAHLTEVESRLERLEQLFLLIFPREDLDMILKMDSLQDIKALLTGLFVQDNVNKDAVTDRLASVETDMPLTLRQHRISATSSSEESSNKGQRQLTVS

Compound: CCC/C=C\CCCCCCCCCC[C@@H](O)[C@H](C)N [1-deoxySO-14Z, 1-deoxysphingosine (14Z)]
number of viable cells in Sptlc2 deleted cultures (mouse LECs; 4OH-TMX, medium with D-erythroSO, Figure S3C): restored | other lymphatic endothelial markers (LYVE1 and NR2F2) (mouse LECs; within 24 hours after 4OH-TMX): no effects were observed | PROX1 levels in LECs (mouse LECs; within 24 hours after 4OH-TMX, versus vehicle): partially restored | cardiac development in embryo cultures [1]: partially rescued | gene expression in DKO cultures [2]: minimally affected | fraction of TNNT2+ cells in DKO cultures ([2]; 1.5 µM from day 3): did not increase

Compound: CCCCCCCCCCCCC/C=C/[C@@H](O)[C@H](C)N [1-deoxysphingosine]
fraction of TNNT2+ cells in WT cultures ([2]; WT, 1.5 µM from day 3, FACS day 9): increased | number of genes decreased by >2-fold versus vehicle ([2]; WT, day 9): 464 | number of genes increased by >2-fold versus vehicle ([2]; WT, day 9): 265

activity of the NR2F1(LBD)-GAL4(DBD) fusion protein [3]: inhibited
Compound: COc1ccc(O)c2ccccc12 [4-methoxy-1-naphthol]

Compound: CCCCCCCCCCCCC/C=C/[C@@H](O)[C@@H](N)CO [D-erythroSO, D-erythro-sphingosine]
gene expression in DKO cultures [2]: minimally affected | fraction of TNNT2+ cells in DKO cultures ([2]; 1.5 µM from day 3): did not increase

Compound: CCCCCCC(=O)CCCCCC/C=C/C[C@@H](O)[C@H](O)[C@@](N)(CO)C(=O)O [myriocin]
cell viability (HEK-293FT cells): without loss of cell viability | NR2F2 reporter activity (NR2F2 [4]): partially suppress | number of downregulated genes versus vehicle [2, 9]: 850 | number of upregulated genes versus vehicle [2, 9]: 1121

enrichment in RARA but not NR2F1 samples (RARA LBD): 14.76 fold | metabolites with exact masses detected in the NR2F1 samples (NR2F1 LBD): no such metabolites were detected
Compound: CC1=C(/C=C/C(C)=C/C=C/C(C)=C/C(=O)O)C(C)(C)CCC1 [retinoic acid, all-trans retinoic acid]
agonist activity on NR2F2 (NR2F2 [5]): weak agonist | Kd (NR2F1/2): 26 µM

Kd [6]: > 300 nM | Kd [7]: > 300 nM | Kd [8]: 68 nM
Compound: NR2F1/2-LBD
